Values joined by “and” are separate entries in the source; they are usually repeats but may differ in a detail not shown here. Equal entries are not always repeated.
Tested on: Fibroblast
Test: Multiplex assay against human fibroblast
Assay type: toxicity, cell-based
Settings: number of replicates 2
Method in brief: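 Compound was added to live cells that had been stained at seeding with Hoechst33342, BioTracker Green Microtubule Cytoskeleton Dye, MitoTracker Red and Annexin V Alexa Fluor 680, and imaging followed on a CQ1 microscope at 37°C and 5% CO2. CellPathfinder machine-learning gating divided cells into Hoechst high-intensity objects or normal cells, normal cells into healthy, pyknosed or fragmented nuclei, and pyknosed cells into mitotic or apoptotic. Tubulin, mitochondrial-mass and membrane-permeability phenotypes are per cents of healthy-nucleus cells.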

[1] = 12 h, 1 µM, compound concentration 1 uM
[2] = 12 h, 10 µM, compound concentration 10 uM
[3] = 24 h, 1 µM, compound concentration 1 uM
[4] = 24 h, 10 µM, compound concentration 10 uM
[5] = 48 h, 1 µM, compound concentration 1 uM
[6] = 48 h, 10 µM, compound concentration 10 uM

Compound: CCCCOc1c(C(=O)c2c(F)cc(C)cc2F)c[nH]c2nncc1-2
- Population Apoptotic (%) [1]: 52% and 40%
- Population Fragmented Nuclei (%) [1]: 11% and 8%
- Population Healthy Nuclei (%) [1]: 61% and 73%
- Population Hoechst High Intensity Objects (%) [1]: 0%
- Population Membrane Permeable-Phenotype (%) [1]: 8% and 5%
- Population Mitochondria Different-Phenotype (%) [1]: 0%
- Population Mitotic Cells (%) [1]: 47% and 60%
- Population Normal (%) [1]: 100%
- Population Pyknosed Nuclei (%) [1]: 27% and 18%
- Population Tubulin-Different-Phenotype (%) [1]: 21% and 12%
- Total Cell Count [1]: 200 and 276
- Population Apoptotic (%) [2]: 57% and 64%
- Population Fragmented Nuclei (%) [2]: 10% and 8%
- Population Healthy Nuclei (%) [2]: 64% and 57%
- Population Hoechst High Intensity Objects (%) [2]: 0%
- Population Membrane Permeable-Phenotype (%) [2]: 2% and 8%
- Population Mitochondria Different-Phenotype (%) [2]: 1% and 0%
- Population Mitotic Cells (%) [2]: 42% and 35%
- Population Normal (%) [2]: 99%
- Population Pyknosed Nuclei (%) [2]: 25% and 33%
- Population Tubulin-Different-Phenotype (%) [2]: 22% and 19%
- Total Cell Count [2]: 271 and 238
- Population Apoptotic (%) [3]: 50% and 43%
- Population Fragmented Nuclei (%) [3]: 14% and 7%
- Population Healthy Nuclei (%) [3]: 55% and 66%
- Population Hoechst High Intensity Objects (%) [3]: 0%
- Population Membrane Permeable-Phenotype (%) [3]: 7%
- Population Mitochondria Different-Phenotype (%) [3]: 0% and 1%
- Population Mitotic Cells (%) [3]: 49% and 56%
- Population Normal (%) [3]: 100%
- Population Pyknosed Nuclei (%) [3]: 29% and 25%
- Population Tubulin-Different-Phenotype (%) [3]: 26% and 11%
- Total Cell Count [3]: 193 and 267
- Population Apoptotic (%) [4]: 81% and 68%
- Population Fragmented Nuclei (%) [4]: 10%
- Population Healthy Nuclei (%) [4]: 64% and 51%
- Population Hoechst High Intensity Objects (%) [4]: 0%
- Population Membrane Permeable-Phenotype (%) [4]: 4%
- Population Mitochondria Different-Phenotype (%) [4]: 1%
- Population Mitotic Cells (%) [4]: 18% and 31%
- Population Normal (%) [4]: 99% and 100%
- Population Pyknosed Nuclei (%) [4]: 25% and 37%
- Population Tubulin-Different-Phenotype (%) [4]: 27% and 18%
- Total Cell Count [4]: 281 and 247
- Population Apoptotic (%) [5]: 66% and 59%
- Population Fragmented Nuclei (%) [5]: 18% and 9%
- Population Healthy Nuclei (%) [5]: 53% and 64%
- Population Hoechst High Intensity Objects (%) [5]: 1% and 0%
- Population Membrane Permeable-Phenotype (%) [5]: 14% and 11%
- Population Mitochondria Different-Phenotype (%) [5]: 0%
- Population Mitotic Cells (%) [5]: 33% and 40%
- Population Normal (%) [5]: 98% and 100%
- Population Pyknosed Nuclei (%) [5]: 27% and 26%
- Population Tubulin-Different-Phenotype (%) [5]: 38% and 17%
- Total Cell Count [5]: 197 and 276
- Population Apoptotic (%) [6]: 76% and 77%
- Population Fragmented Nuclei (%) [6]: 11% and 12%
- Population Healthy Nuclei (%) [6]: 46% and 64%
- Population Hoechst High Intensity Objects (%) [6]: 0%
- Population Mitochondria Different-Phenotype (%) [6]: 0% and 1%
- Population Mitotic Cells (%) [6]: 23% and 22%
- Population Normal (%) [6]: 99% and 100%
- Population Pyknosed Nuclei (%) [6]: 42% and 22%
- Population Tubulin-Different-Phenotype (%) [6]: 45% and 39%
- Total Cell Count [6]: 261 and 279

Compound: CC(C)S(=O)(=O)c1ccccc1Nc1nc(N[C@@H]2CCCN(CCCCCCCNC(=O)COc3cccc4c3C(=O)N(C3CCC(=O)N(C)C3=O)C4=O)C2)ncc1Cl (stereo partly specified)
- Population Apoptotic (%) [1]: 58% and 50%
- Population Fragmented Nuclei (%) [1]: 7% and 16%
- Population Healthy Nuclei (%) [1]: 50% and 56%
- Population Hoechst High Intensity Objects (%) [1]: 0% and 1%
- Population Membrane Permeable-Phenotype (%) [1]: 10% and 9%
- Population Mitochondria Different-Phenotype (%) [1]: 5% and 6%
- Population Mitotic Cells (%) [1]: 41% and 49%
- Population Normal (%) [1]: 100% and 98%
- Population Pyknosed Nuclei (%) [1]: 42% and 27%
- Population Tubulin-Different-Phenotype (%) [1]: 58% and 39%
- Total Cell Count [1]: 178 and 249
- Population Apoptotic (%) [2]: 63% and 51%
- Population Fragmented Nuclei (%) [2]: 9% and 14%
- Population Healthy Nuclei (%) [2]: 42% and 36%
- Population Hoechst High Intensity Objects (%) [2]: 0%
- Population Membrane Permeable-Phenotype (%) [2]: 33% and 29%
- Population Mitochondria Different-Phenotype (%) [2]: 24% and 26%
- Population Mitotic Cells (%) [2]: 36% and 49%
- Population Normal (%) [2]: 100% and 99%
- Population Pyknosed Nuclei (%) [2]: 47% and 48%
- Population Tubulin-Different-Phenotype (%) [2]: 24% and 17%
- Total Cell Count [2]: 191 and 207
- Population Apoptotic (%) [3]: 81% and 86%
- Population Fragmented Nuclei (%) [3]: 16% and 21%
- Population Healthy Nuclei (%) [3]: 39% and 36%
- Population Hoechst High Intensity Objects (%) [3]: 0%
- Population Membrane Permeable-Phenotype (%) [3]: 13% and 8%
- Population Mitochondria Different-Phenotype (%) [3]: 6% and 5%
- Population Mitotic Cells (%) [3]: 18% and 14%
- Population Normal (%) [3]: 99% and 100%
- Population Pyknosed Nuclei (%) [3]: 43% and 42%
- Population Tubulin-Different-Phenotype (%) [3]: 25% and 18%
- Total Cell Count [3]: 189 and 238
- Population Apoptotic (%) [4]: 76% and 74%
- Population Fragmented Nuclei (%) [4]: 15% and 16%
- Population Healthy Nuclei (%) [4]: 37% and 28%
- Population Hoechst High Intensity Objects (%) [4]: 0%
- Population Membrane Permeable-Phenotype (%) [4]: 20% and 9%
- Population Mitochondria Different-Phenotype (%) [4]: 52% and 73%
- Population Mitotic Cells (%) [4]: 23% and 25%
- Population Normal (%) [4]: 99%
- Population Pyknosed Nuclei (%) [4]: 47% and 55%
- Population Tubulin-Different-Phenotype (%) [4]: 50% and 36%
- Total Cell Count [4]: 193 and 186
- Population Apoptotic (%) [5]: 86% and 96%
- Population Fragmented Nuclei (%) [5]: 15% and 24%
- Population Healthy Nuclei (%) [5]: 46% and 36%
- Population Hoechst High Intensity Objects (%) [5]: 0% and 1%
- Population Membrane Permeable-Phenotype (%) [5]: 19% and 21%
- Population Mitochondria Different-Phenotype (%) [5]: 4% and 6%
- Population Mitotic Cells (%) [5]: 13% and 3%
- Population Normal (%) [5]: 100% and 98%
- Population Pyknosed Nuclei (%) [5]: 38%
- Population Tubulin-Different-Phenotype (%) [5]: 24% and 27%
- Total Cell Count [5]: 178 and 207
- Population Apoptotic (%) [6]: 85% and 88%
- Population Fragmented Nuclei (%) [6]: 14% and 22%
- Population Healthy Nuclei (%) [6]: 35% and 28%
- Population Hoechst High Intensity Objects (%) [6]: 1%
- Population Membrane Permeable-Phenotype (%) [6]: 7% and 16%
- Population Mitochondria Different-Phenotype (%) [6]: 37% and 27%
- Population Mitotic Cells (%) [6]: 14% and 11%
- Population Normal (%) [6]: 98%
- Population Pyknosed Nuclei (%) [6]: 50% and 49%
- Population Tubulin-Different-Phenotype (%) [6]: 70% and 53%
- Total Cell Count [6]: 184 and 191

From ChEMBL document CHEMBL5303300, “EUbOPEN Chemogenomics Library - Multiplex” (2023)
